Screens from PubChem.
This is one part of a sample in which hits are shown more often than they occur.
CHOP inhibitor – inhibitors of CHOP promoter induction, primary screen, cell-based, unfolded protein response, luciferase reporter | CHO-K1 CHOP-promoter luciferase, tunicamycin-induced, 15-18 h | inhibition, % at 10 µM | 220,000 compounds, 3.8% hits;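 active = compounds that reduced the stress-induced luciferase reporter signal by more than about 70% of percent inhibition, limit read from the data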
CHOP UPR activ – activators of apoptotic CHOP UPR arm, primary screen, cell-based, CHO-CHOP luciferase reporter, luminescence, uHTS; UPR activation; percent of tunicamycin response over DMSO baseline; activation, % at 10 µM; 330,000 compounds, 0.34% hits; AID 449763, 2010;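 active = at 10 µM dose, activation of 40% or more, normalized to positive control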
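Dosing – one dose, 10 µM in 0.5% DMSO · System – CHO-CHOP cells, stable luciferase reporter of PERK-eIF2a-CHOP signalling · Input – 500 cells/well · Control set – tunicamycin 10 µg/mL final as positive, DMSO-only wells as negative · Timing – 6 h compound treatment, 37 °C · Measure – % activation vs tunicamycin · Technique – luminescence read with Steady-Glo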
697 NFkB inh – inhibitors of PMA/ionomycin-induced NF-kB reporter, 697 cells, primary screen, B-cell NF-kB inhibitor project, cell-based, luminescence, uHTS; 697 B-cell NF-kB luciferase reporter, 16 h; 330,000 compounds, 0.33% hits; inhibition, % at 4 µM; in the data active = inhibition above about 35%
XBP1 UPR activ – activators of adaptive XBP1 UPR arm, primary screen, cell-based, CHO-XBP1 luciferase reporter, luminescence, uHTS | IRE1-XBP1 UPR activation; percent of tunicamycin response, DMSO as zero | activation, % at 20 µM | 330,000 compounds, 0.33% hits | AID 463104, 2010;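 active = versus positive control, 20 µM dose yields 30% or more activation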
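Material: CHO cell line with stable XBP1 luciferase reporter; buffer or medium: F12 medium containing 10% fetal bovine serum; compound: single point, 20 µM final compound, 1% DMSO; incubation: 6 h treatment, 37 °C; measured by: glow luminescence from Steady-Glo reagent; evaluation: activation, % of tunicamycin; control set: tunicamycin high, DMSO low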
Jurkat NFkB inh – inhibitors of induced NF-kB luciferase reporter, primary screen, TCR NF-kB activation inhibitor project, cell-based, luminescence, uHTS; Jurkat, PMA/ionomycin-induced NF-kB luciferase reporter; inhibition, % at 4 µM; 330,000 compounds, 0.53% hits; AID 435003, 2010; in the data active = inhibition above about 50%
Hits are given with their value.

For C#CCOCCOCCOCCNc1nc(N2CCN(C(=O)[C@H](CCCN=C(N)N)n3cc(C(N)[C@@H](C)CC)nn3)CC2)nc(N2CCN(C(=O)[C@H](CCC(=O)O)n3cc([C@@H](N)CO)nn3)CC2)n1 (some centres undefined) the results were CHOP UPR activ inactive, 697 NFkB inh inactive, XBP1 UPR activ inactive and Jurkat NFkB inh inactive.
Cc1cnc(NC(=O)c2ccc(-c3nc4ccccc4s3)o2)s1 was read as CHOP inhibitor 74, CHOP UPR activ inactive, 697 NFkB inh inactive, XBP1 UPR activ inactive and Jurkat NFkB inh inactive.
For COc1ccccc1NC(=O)CNC(=O)Cn1c(C)cc2ccccc2c1=O the results were CHOP UPR activ inactive, 697 NFkB inh inactive, XBP1 UPR activ inactive and Jurkat NFkB inh inactive.
Screening CCOC(=O)C1=C(O)c2ccccc2C(=O)/C1=C\c1ccc(CC)cc1 returned CHOP inhibitor 86.7.
CN(C)c1nc(NCc2ccccc2)nc(SCC(=O)Nc2ccc(Cl)c(Cl)c2)n1 was read as CHOP inhibitor inactive, CHOP UPR activ inactive, 697 NFkB inh inactive, XBP1 UPR activ inactive and Jurkat NFkB inh inactive.
COc1c(F)c(F)c(C(=O)Nc2ccc(N3CCN(Cc4ccccc4)CC3)cc2)c(F)c1F was read as CHOP inhibitor 88, CHOP UPR activ inactive, 697 NFkB inh inactive, XBP1 UPR activ inactive and Jurkat NFkB inh inactive.
For CCOCCCNC(=O)CN1C(=O)c2ccccc2Sc2ncccc21 the results were CHOP UPR activ inactive, 697 NFkB inh inactive, XBP1 UPR activ inactive and Jurkat NFkB inh inactive.
COc1ccc(Br)cc1/C=C/c1ccc2cccc(O)c2n1 was read as CHOP UPR activ inactive, 697 NFkB inh inactive, XBP1 UPR activ inactive and Jurkat NFkB inh inactive.
For CCCNC(=O)CS(=O)Cc1nc(-c2cccc(OC)c2)oc1C (centres undefined) the results were CHOP inhibitor inactive, CHOP UPR activ inactive, 697 NFkB inh inactive, XBP1 UPR activ inactive and Jurkat NFkB inh inactive.
`CC(CCc1ccccc1)NC(=O)CCC1CCCC1` (centres undefined) gave CHOP UPR activ inactive, 697 NFkB inh inactive, XBP1 UPR activ inactive and Jurkat NFkB inh inactive.
`COC(=O)c1c(C)[nH]c(C(=O)CSc2nnnn2-c2ccccc2)c1C` gave CHOP inhibitor 77, CHOP UPR activ inactive, 697 NFkB inh inactive, XBP1 UPR activ inactive and Jurkat NFkB inh inactive.
Screening CC1CCc2nc(NC(=O)CN3CCN(Cc4ccc5c(c4)OCO5)CC3)sc2C1 (centres undefined) returned CHOP inhibitor 82, CHOP UPR activ inactive, 697 NFkB inh inactive, XBP1 UPR activ inactive and Jurkat NFkB inh inactive.
`CSc1cccc(CN2CCCC(CO)(Cc3cccc(Cl)c3)C2)c1` (centres undefined) gave CHOP inhibitor 95.5, CHOP UPR activ inactive, 697 NFkB inh inactive, XBP1 UPR activ inactive and Jurkat NFkB inh inactive.
`CCCCCCCC(=O)NNC(=O)c1c(O)c2ccccc2[nH]c1=O` gave CHOP inhibitor 70, CHOP UPR activ inactive, 697 NFkB inh inactive, XBP1 UPR activ inactive and Jurkat NFkB inh inactive.
For COc1ccccc1CN1CC(C(=O)N2CCC(OC)CC2)CCC1=O (centres undefined) the results were CHOP UPR activ inactive, 697 NFkB inh inactive, XBP1 UPR activ inactive and Jurkat NFkB inh inactive.
O=C(C1=C[C@H](c2ccccc2)C[C@H](OCCCCO)O1)N1CCN(Cc2ccccc2)CC1 was read as CHOP inhibitor inactive, CHOP UPR activ inactive, 697 NFkB inh inactive, XBP1 UPR activ inactive and Jurkat NFkB inh inactive.
`CC(C)c1ccc(NC(=O)C(=O)C2C(=O)Nc3ccccc32)cc1` (centres undefined) gave CHOP inhibitor 74, CHOP UPR activ inactive, 697 NFkB inh inactive, XBP1 UPR activ inactive and Jurkat NFkB inh inactive.
Screening CCCOc1ccc(CCC(=O)N/N=C/c2ccncc2)cc1 returned CHOP inhibitor inactive, CHOP UPR activ inactive, 697 NFkB inh inactive, XBP1 UPR activ inactive and Jurkat NFkB inh inactive.
Screening CC1CCC2C(C1)c1sc(=O)[nH]c1SC2(C)C (centres undefined) returned CHOP inhibitor 83, CHOP UPR activ inactive, 697 NFkB inh inactive, XBP1 UPR activ inactive and Jurkat NFkB inh inactive.
For CCC(C(=O)OCC(=O)N1CCN(c2ccc(OC)cc2)CC1)c1ccccc1 (centres undefined) the results were CHOP UPR activ inactive, 697 NFkB inh inactive, XBP1 UPR activ inactive and Jurkat NFkB inh inactive.
For Cc1[nH]c2ccc(F)cc2c1CCN(Cc1ccco1)C(=S)NC(C)(C)C the results were CHOP inhibitor 81, CHOP UPR activ inactive, 697 NFkB inh inactive, XBP1 UPR activ inactive and Jurkat NFkB inh inactive.
O=C(COc1cccc2ccccc12)N1c2ccccc2CCc2ccccc21 was read as CHOP inhibitor 74, CHOP UPR activ inactive, 697 NFkB inh inactive, XBP1 UPR activ inactive and Jurkat NFkB inh inactive.
`CSc1nc(C)c2c(n1)N(c1cccc(C)c1)CC2` gave CHOP inhibitor 88.2, CHOP UPR activ inactive, 697 NFkB inh inactive, XBP1 UPR activ inactive and Jurkat NFkB inh inactive.
Screening COc1cc(CC2COC(=O)C2(O)Cc2ccc(O)c(OC)c2)ccc1O (centres undefined) returned CHOP inhibitor inactive, CHOP UPR activ inactive, 697 NFkB inh inactive, XBP1 UPR activ inactive and Jurkat NFkB inh inactive.
Screening CCOC(=O)C1=C(CSc2nc3ccccc3s2)NC(=O)NC1c1cccc([N+](=O)[O-])c1 (centres undefined) returned CHOP inhibitor 78, CHOP UPR activ inactive, 697 NFkB inh inactive, XBP1 UPR activ inactive and Jurkat NFkB inh inactive.
For O=C(CN1C(=O)NC2(CCCCC2)C1=O)Nc1cc(C(F)(F)F)ccc1N1CCCCC1 the results were CHOP UPR activ inactive, 697 NFkB inh inactive, XBP1 UPR activ inactive and Jurkat NFkB inh inactive.
`CCS(=O)(=O)N1CCC(C(=O)Nc2cc(C)ccc2O)CC1` gave CHOP UPR activ inactive, 697 NFkB inh inactive, XBP1 UPR activ inactive and Jurkat NFkB inh inactive.
CCOc1ccc(CNc2cccc(SC)c2)cc1 was read as CHOP inhibitor 87, CHOP UPR activ inactive, 697 NFkB inh inactive, XBP1 UPR activ inactive and Jurkat NFkB inh inactive.
Screening COc1ccc(Cl)cc1S(=O)(=O)NC(C)C(=O)NCc1cccnc1 (centres undefined) returned CHOP UPR activ inactive, 697 NFkB inh inactive, XBP1 UPR activ inactive and Jurkat NFkB inh inactive.
Screening Cc1nn(C(=O)c2ccco2)c(C)c1Sc1ccccc1 returned CHOP inhibitor 93, CHOP UPR activ inactive, 697 NFkB inh inactive, XBP1 UPR activ inactive and Jurkat NFkB inh inactive.
`Cc1ccc(NC(=O)CSc2nc(C)c(Cc3ccccc3)c(=O)[nH]2)cc1` gave CHOP inhibitor inactive, CHOP UPR activ inactive, 697 NFkB inh inactive, XBP1 UPR activ inactive and Jurkat NFkB inh inactive.
CC12C(=O)N(c3ccccn3)C(=O)C1C1C=CC2C1 (centres undefined) was read as CHOP inhibitor 75, CHOP UPR activ inactive, 697 NFkB inh inactive, XBP1 UPR activ inactive and Jurkat NFkB inh inactive.
